Reference: ChEMBL document CHEMBL3576817, “Synthesis and Evaluation of Conjugates of Novel TLR7 Inert Ligands as Self-Adjuvanting Immunopotentiators” (2015)
The source made the active and inactive calls. The rule behind the calls is not given here.

Key:
Mus musculus [1] = organism: Mus musculus; assay: Immunostimulatory activity in BALB/c mouse splenocytes assessed as induction of IL-12 production at 10 uM after 24 hrs by ELISA relative to GD2; type: functional, Splenocyte
Method in brief: (§1)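 Mouse splenocytes were seeded at 1 × 10^6/mL and incubated 24 h with serial dilutions of free ligand or conjugates. Antigen and conjugate concentrations were scaled for conjugation ratio: one-sixth for BSA, one-fifth for OVA and MSA, equal for MG7, one-quarter for thymosin. Supernatant IFN-γ and IL-12 were measured by ELISA and expressed as conjugated/free ligand ratios. Data are triplicates from one of three experiments.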

Mus musculus [2] = assay: Immunostimulatory activity in C57BL/6 mouse assessed as increase in IFN-gamma level in serum at 0.18 umol, iv after 2 to 48 hrs by luminex bead microassay relative to control; type: functional, organism-based
Method in brief: (§2)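 C57BL/6 mice (n = 5 per group) received 0.18 μmol intravenously. Serum was collected at set times after injection, and IFN-γ and IL-12 were measured by Luminex assay against saline-treated controls. Data are mean ± SEM of two independent experiments.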

Mus musculus [3] = organism: Mus musculus; assay: Immunostimulatory activity in BALB/c mouse splenocytes assessed as induction of IFN-gamma production at 10 uM after 24 hrs by ELISA relative to GD2; type: functional, Splenocyte; method in brief: as §1
Mus musculus [4] = assay: Immunostimulatory activity in C57BL/6 mouse assessed as increase in IFN-gamma level in serum at 0.18 umol, iv at 2 hrs by luminex bead microassay relative to control; type: functional, organism-based; method in brief: as §2
Mus musculus [5] = assay: Immunostimulatory activity in C57BL/6 mouse assessed as increase in IFN-gamma level in serum at 0.18 umol, iv after 2 to 6 hrs by luminex bead microassay in presence of OVA relative to control; type: functional, organism-based; method in brief: as §2
Mus musculus [6] = assay: Immunostimulatory activity in C57BL/6 mouse assessed as increase in IFN-gamma level in serum at 0.18 umol, iv after 2 to 6 hrs by luminex bead microassay in presence of BSA relative to control; type: functional, organism-based; method in brief: as §2
[7] = target: T1, Toll-like receptor 7 (Mus musculus) (UniProt P58681); assay: Agonist activity at TLR7 in mouse BMDM assessed as increase in IL-12 production at 2 uM after 24 hrs by ELISA in presence of thymosin
T1 sequence (whole entry): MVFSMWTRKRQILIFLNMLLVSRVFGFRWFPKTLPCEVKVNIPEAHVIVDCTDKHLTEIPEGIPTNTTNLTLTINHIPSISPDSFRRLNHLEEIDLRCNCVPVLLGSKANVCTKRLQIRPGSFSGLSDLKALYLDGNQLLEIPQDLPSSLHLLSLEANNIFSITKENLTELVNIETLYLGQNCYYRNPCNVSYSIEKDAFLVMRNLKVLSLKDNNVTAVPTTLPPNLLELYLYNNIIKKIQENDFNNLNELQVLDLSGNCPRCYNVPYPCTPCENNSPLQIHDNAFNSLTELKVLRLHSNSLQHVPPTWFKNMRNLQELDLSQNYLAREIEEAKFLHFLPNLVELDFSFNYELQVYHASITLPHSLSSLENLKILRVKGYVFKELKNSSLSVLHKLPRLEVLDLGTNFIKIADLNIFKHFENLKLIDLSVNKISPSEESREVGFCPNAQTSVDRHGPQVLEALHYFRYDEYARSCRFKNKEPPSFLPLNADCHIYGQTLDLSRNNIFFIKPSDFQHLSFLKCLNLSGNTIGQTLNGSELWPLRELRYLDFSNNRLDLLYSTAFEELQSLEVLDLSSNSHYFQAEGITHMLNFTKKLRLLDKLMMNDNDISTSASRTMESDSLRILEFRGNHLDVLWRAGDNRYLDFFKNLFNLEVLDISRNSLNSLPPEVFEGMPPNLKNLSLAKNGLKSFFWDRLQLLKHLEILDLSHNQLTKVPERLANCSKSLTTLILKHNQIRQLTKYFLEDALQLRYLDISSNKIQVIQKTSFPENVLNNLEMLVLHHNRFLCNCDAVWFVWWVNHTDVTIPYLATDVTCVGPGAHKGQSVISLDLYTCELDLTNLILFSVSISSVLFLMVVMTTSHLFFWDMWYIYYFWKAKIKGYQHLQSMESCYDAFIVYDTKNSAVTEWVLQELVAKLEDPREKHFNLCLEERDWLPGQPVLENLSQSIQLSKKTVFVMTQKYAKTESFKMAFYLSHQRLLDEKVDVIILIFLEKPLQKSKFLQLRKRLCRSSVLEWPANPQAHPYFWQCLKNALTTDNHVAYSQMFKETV
Method in brief: (§3)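 BMDM from wild-type or TLR7−/− mice were seeded at 1 × 10^6/mL. They were incubated 24 h with 2 μM antigen conjugates, with the free ligand at 10 μM. IL-12 in culture supernatants was measured by ELISA. Data are mean ± SEM of triplicates from one of three independent experiments. Only material with endotoxin <5 EU/mg was used.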

Mus musculus [8] = organism: Mus musculus; assay: Immunostimulatory activity in BALB/c mouse splenocytes assessed as induction of IFN-gamma production at 10 uM after 24 hrs by ELISA in presence of BSA relative to GD2; type: functional, Splenocyte; method in brief: as §1
Mus musculus [9] = assay: Immunostimulatory activity in C57BL/6 mouse assessed as increase in IFN-gamma level in serum at 0.18 umol, iv after 2 to 6 hrs by luminex bead microassay in presence of MG7 relative to control; type: functional, organism-based; method in brief: as §2
Mus musculus [10] = organism: Mus musculus; assay: Immunostimulatory activity in BALB/c mouse splenocytes assessed as induction of IFN-gamma production at 10 uM after 24 hrs by ELISA in presence of MG7 relative to GD2; type: functional, Splenocyte; method in brief: as §1
Mus musculus [11] = organism: Mus musculus; assay: Immunostimulatory activity in BALB/c mouse splenocytes assessed as induction of IL-12 production at 10 uM after 24 hrs by ELISA in presence of MSA relative to GD2; type: functional, Splenocyte; method in brief: as §1
[12] = target: T1, Toll-like receptor 7 (Mus musculus); assay: Agonist activity at TLR7 in mouse BMDM assessed as increase in IL-12 production at 2 uM after 24 hrs by ELISA in presence of OVA; method in brief: as §3
Mus musculus [13] = assay: Immunostimulatory activity in C57BL/6 mouse assessed as increase in IgG1 level in serum at 5 nmol, sc administered every 7 days measured up to 30 days by ELISA; type: functional, organism-based
Method in brief: (§4)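 Mice were immunized with antigen, free ligand or conjugate, and serum was collected every 7 days from day 0 to day 30. BSA- or OVA-specific IgG1 and IgG2a were measured by ELISA. Data are mean ± SEM of triplicate from one of three independent experiments.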

Mus musculus [14] = organism: Mus musculus; assay: Immunostimulatory activity in BALB/c mouse splenocytes assessed as induction of IL-12 production at 10 uM after 24 hrs by ELISA in presence of BSA relative to GD2; type: functional, Splenocyte; method in brief: as §1
[15] = target: T1, Toll-like receptor 7 (Mus musculus); assay: Agonist activity at TLR7 in mouse BMDM assessed as increase in IL-12 production at 2 uM after 24 hrs by ELISA in presence of MG7; method in brief: as §3
Mus musculus [16] = organism: Mus musculus; assay: Immunostimulatory activity in BALB/c mouse splenocytes assessed as induction of IFN-gamma production at 10 uM after 24 hrs by ELISA in presence of MSA relative to GD2; type: functional, Splenocyte; method in brief: as §1
Mus musculus [17] = organism: Mus musculus; assay: Immunostimulatory activity in BALB/c mouse splenocytes assessed as induction of IFN-gamma production at 10 uM after 24 hrs by ELISA in presence of OVA relative to GD2; type: functional, Splenocyte; method in brief: as §1
Mus musculus [18] = organism: Mus musculus; assay: Immunostimulatory activity in BALB/c mouse splenocytes assessed as induction of IL-12 production at 10 uM after 24 hrs by ELISA in presence of thymosin relative to GD2; type: functional, Splenocyte; method in brief: as §1
[19] = target: T1, Toll-like receptor 7 (Mus musculus); assay: Agonist activity at TLR7 in mouse BMDM assessed as increase in IL-12 production at 2 uM after 24 hrs by ELISA in presence of MSA; method in brief: as §3
[20] = target: T1, Toll-like receptor 7 (Mus musculus); assay: Agonist activity at TLR7 in mouse BMDM assessed as increase in IL-12 production at 2 uM after 24 hrs by ELISA in presence of BSA; method in brief: as §3
Mus musculus [21] = assay: Immunostimulatory activity in C57BL/6 mouse assessed as increase in IgG2a level in serum at 1 nmol, sc administered every 7 days measured up to 30 days by ELISA in presence of OVA; type: functional, organism-based; method in brief: as §4
Mus musculus [22] = assay: Immunostimulatory activity in C57BL/6 mouse assessed as increase in IgG2a level in serum at 5 nmol, sc administered every 7 days measured up to 30 days by ELISA; type: functional, organism-based; method in brief: as §4
Mus musculus [23] = organism: Mus musculus; assay: Immunostimulatory activity in BALB/c mouse splenocytes assessed as induction of IL-12 production at 10 uM after 24 hrs by ELISA in presence of MG7 relative to GD2; type: functional, Splenocyte; method in brief: as §1
Mus musculus [24] = assay: Immunostimulatory activity in C57BL/6 mouse assessed as increase in IFN-gamma level in serum at 0.18 umol, iv after 2 to 6 hrs by luminex bead microassay in presence of thymosin relative to control; type: functional, organism-based; method in brief: as §2
Mus musculus [25] = assay: Immunostimulatory activity in C57BL/6 mouse assessed as increase in IgG1 level in serum at 1 nmol, sc administered every 7 days measured up to 30 days by ELISA in presence of OVA; type: functional, organism-based; method in brief: as §4
Mus musculus [26] = organism: Mus musculus; assay: Immunostimulatory activity in BALB/c mouse splenocytes assessed as induction of IFN-gamma production at 10 uM after 24 hrs by ELISA in presence of thymosin relative to GD2; type: functional, Splenocyte; method in brief: as §1
Mus musculus [27] = organism: Mus musculus; assay: Immunostimulatory activity in BALB/c mouse splenocytes assessed as induction of IL-12 production at 10 uM after 24 hrs by ELISA in presence of OVA relative to GD2; type: functional, Splenocyte; method in brief: as §1
Mus musculus [28] = assay: Immunostimulatory activity in C57BL/6 mouse assessed as increase in IgG1 level in serum at 0.83 nmol, sc administered every 7 days measured up to 30 days by ELISA in presence of BSA; type: functional, organism-based; method in brief: as §4
Mus musculus [29] = assay: Immunostimulatory activity in C57BL/6 mouse assessed as increase in IFN-gamma level in serum at 0.18 umol, iv after 2 to 6 hrs by luminex bead microassay in presence of MSA relative to control; type: functional, organism-based; method in brief: as §2
Mus musculus [30] = assay: Immunostimulatory activity in C57BL/6 mouse assessed as increase in IgG2a level in serum at 0.83 nmol, sc administered every 7 days measured up to 30 days by ELISA in presence of BSA; type: functional, organism-based; method in brief: as §4

In the case of COCCOc1nc(N)c2nc(O)n(Cc3ccc(C=O)cc3)c2n1, the “fold change (FC)” value (Mus musculus [1]) is reported as 61, the Activity (Mus musculus [2]) is reported as “inactive” and the “fold change (FC)” value (Mus musculus [3]) is reported as 524. The Activity (Mus musculus [4]) was “Active”.

COCCOc1nc(N)c2nc(O)n(CCCC(=O)O)c2n1 was tested, and the Activity (Mus musculus [5]) was “Active”, the Activity (Mus musculus [6]) was “Active” and the Activity [7] was “Active”. For the same compound, the “fold change (FC)” value (Mus musculus [8]) was 488, the Activity (Mus musculus [9]) was “Active” and the “fold change (FC)” value (Mus musculus [10]) was 550. For the same compound, the “fold change (FC)” value (Mus musculus [11]) was 42, the Activity (Mus musculus [2]) was “inactive” and the Activity [12] was “Active”. The Activity (Mus musculus [13]) was “inactive”, the “fold change (FC)” value (Mus musculus [14]) was 16 and the Activity [15] was “Active”. The “fold change (FC)” value (Mus musculus [16]) was 575, the “fold change (FC)” value (Mus musculus [17]) was 73 and the “fold change (FC)” value (Mus musculus [18]) was 409. The Activity [19] was “Active”, the Activity [20] was “Active” and the Activity (Mus musculus [21]) was “Active”. For the same compound, the Activity (Mus musculus [22]) was “inactive”, the “fold change (FC)” value (Mus musculus [23]) was 52 and the Activity (Mus musculus [24]) was “Active”. For the same compound, the Activity (Mus musculus [25]) was “Active”, the “fold change (FC)” value (Mus musculus [26]) was 1511 and the “fold change (FC)” value (Mus musculus [27]) was 175. For the same compound, the Activity (Mus musculus [28]) was “Active”, the Activity (Mus musculus [29]) was “Active” and the Activity (Mus musculus [30]) was “Active”.
